pIC50, pKi: −log10 of the molar value. Values belong to the compound of their own block, whether it stands above or below them. Activity calls are given as the source filed them. The rule behind the calls is not given here.
What was measured:
[1] = target: T1, Lysosomal acid glucosylceramidase (Homo sapiens, UniProt P04062, N409S); assay: (§1) Inhibition of glucocerebrosidase N370S mutant in spleen homogenates of patient with Gaucher disease using resorufin-beta-D-glucopyranoside as substrate after 20 mins fluorescence assay; type: tissue-based
[2] = tested on: T2, Lysosomal acid glucosylceramidase (Homo sapiens), P04062 [N409S]; assay: Induction of glucocerebrosidase N370S mutant translocation in fibroblasts of patient with Gaucher disease assessed as co-localization of LAMP-1 in lysosomes at 1 uM after 5 days by laser scanning confocal microscopic analysis
T2 sequence (whole entry): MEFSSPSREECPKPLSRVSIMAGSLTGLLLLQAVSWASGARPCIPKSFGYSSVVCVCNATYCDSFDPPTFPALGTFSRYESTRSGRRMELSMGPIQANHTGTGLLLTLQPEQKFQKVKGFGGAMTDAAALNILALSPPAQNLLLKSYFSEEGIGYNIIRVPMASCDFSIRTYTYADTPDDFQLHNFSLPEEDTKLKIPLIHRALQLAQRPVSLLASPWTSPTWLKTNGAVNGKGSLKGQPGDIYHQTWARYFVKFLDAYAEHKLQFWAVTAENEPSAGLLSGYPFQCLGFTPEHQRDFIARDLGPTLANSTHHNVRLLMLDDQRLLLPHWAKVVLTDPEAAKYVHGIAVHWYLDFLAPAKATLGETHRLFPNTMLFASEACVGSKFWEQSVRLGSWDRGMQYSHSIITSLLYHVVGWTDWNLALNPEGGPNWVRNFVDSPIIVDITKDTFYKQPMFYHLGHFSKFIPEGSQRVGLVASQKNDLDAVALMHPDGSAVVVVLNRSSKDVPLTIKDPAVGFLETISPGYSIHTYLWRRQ
Outline: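 Gaucher patient fibroblasts on chamber slides, treated 5 days with compound. Cells fixed in 3% paraformaldehyde and permeabilized with 0.1% Triton-X. Stained with anti-LAMP-1 (1:100) and anti-GCase R386 (1:500), then Alexa-488/555 secondaries and DAPI. Imaged by confocal laser scanning at identical laser settings; collapsed z-stacks.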

[3] = target: Somatostatin receptor type 4 (Homo sapiens, UniProt P31391); assay: Binding affinity to human SST4 receptor
[4] = tested on: T2, Lysosomal acid glucosylceramidase (Homo sapiens), P04062 [N409S]; assay: as §1; type: tissue-based
[5] = Plasma concentration in C57BL/6 mouse at 30 mg/kg, ip after 0.083 hrs; type: ADME, organism-based; set-up: dose 30 mg/kg, route intraperitoneal
Outline: (§2)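 Male C57BL/6 mice (20-21 g), single IP dose of 30 mg/kg at 3 mg/mL, 10 mL/kg, in 5% DMAC/5% Solutol HS 15/90% 10 mM pH 7.4 phosphate buffer; n=3 per time point. Retro-orbital blood into K2EDTA under isoflurane, pre-dose to 24 h. Plasma protein-precipitated with acetonitrile containing testosterone internal standard; LC-MS/MS positive ESI MRM; calibration 1.00-10000 ng/mL.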

Mus musculus [6] = assay: Tmax in C57BL/6 mouse at 30 mg/kg, ip after 24 hrs; type: ADME, organism-based; set-up: dose 30 mg/kg, route intraperitoneal; settings: in vivo; outline: as §2
Mus musculus [7] = assay: AUClast in C57BL/6 mouse at 30 mg/kg, ip after 24 hrs; type: ADME, organism-based, Plasma; set-up: time < 24 hr, dose 30 mg/kg, route intraperitoneal; settings: in vivo; outline: as §2
[8] = Plasma concentration in C57BL/6 mouse at 30 mg/kg, ip after 0.5 hrs; type: ADME, organism-based; set-up: dose 30 mg/kg, route intraperitoneal; outline: as §2
[9] = Plasma concentration in C57BL/6 mouse at 30 mg/kg, ip after 12 hrs; type: ADME, organism-based; set-up: dose 30 mg/kg, route intraperitoneal; outline: as §2
Mus musculus [10] = assay: AUC (infinity) in C57BL/6 mouse at 30 mg/kg, ip after 24 hrs; type: ADME, organism-based, Plasma; set-up: time infinity, dose 30 mg/kg, route intraperitoneal; settings: in vivo; outline: as §2
[11] = Plasma concentration in C57BL/6 mouse at 30 mg/kg, ip after 0.25 hrs; type: ADME, organism-based; set-up: dose 30 mg/kg, route intraperitoneal; outline: as §2
[12] = Plasma concentration in C57BL/6 mouse at 30 mg/kg, ip after 8 hrs; type: ADME, organism-based; set-up: dose 30 mg/kg, route intraperitoneal; outline: as §2
[13] = Plasma concentration in C57BL/6 mouse at 30 mg/kg, ip after 2 hrs; type: ADME, organism-based; set-up: dose 30 mg/kg, route intraperitoneal; outline: as §2
[14] = target: T1, Lysosomal acid glucosylceramidase; assay: Inhibition of glucocerebrosidase N370S mutant in spleen homogenates of patient with Gaucher disease using resorufin-beta-D-glucopyranoside as substrate after 60 mins fluorescence assay; type: tissue-based
[15] = Plasma concentration in C57BL/6 mouse at 30 mg/kg, ip after 24 hrs; type: ADME, organism-based; set-up: dose 30 mg/kg, route intraperitoneal; outline: as §2
[16] = Plasma concentration in C57BL/6 mouse at 30 mg/kg, ip after 1 hr; type: ADME, organism-based; set-up: dose 30 mg/kg, route intraperitoneal; outline: as §2
Mus musculus [17] = assay: Cmax in C57BL/6 mouse at 30 mg/kg, ip after 24 hrs; type: ADME, organism-based; set-up: dose 30 mg/kg, route intraperitoneal; settings: in vivo; outline: as §2
[18] = Plasma concentration in C57BL/6 mouse at 30 mg/kg, ip after 4 hrs; type: ADME, organism-based; set-up: dose 30 mg/kg, route intraperitoneal; outline: as §2
Mus musculus [19] = assay: Half life in C57BL/6 mouse at 30 mg/kg, ip after 24 hrs; type: ADME, organism-based; set-up: dose 30 mg/kg, route intraperitoneal; settings: in vivo; outline: as §2

Sequence of Somatostatin receptor type 4 (P31391 whole entry): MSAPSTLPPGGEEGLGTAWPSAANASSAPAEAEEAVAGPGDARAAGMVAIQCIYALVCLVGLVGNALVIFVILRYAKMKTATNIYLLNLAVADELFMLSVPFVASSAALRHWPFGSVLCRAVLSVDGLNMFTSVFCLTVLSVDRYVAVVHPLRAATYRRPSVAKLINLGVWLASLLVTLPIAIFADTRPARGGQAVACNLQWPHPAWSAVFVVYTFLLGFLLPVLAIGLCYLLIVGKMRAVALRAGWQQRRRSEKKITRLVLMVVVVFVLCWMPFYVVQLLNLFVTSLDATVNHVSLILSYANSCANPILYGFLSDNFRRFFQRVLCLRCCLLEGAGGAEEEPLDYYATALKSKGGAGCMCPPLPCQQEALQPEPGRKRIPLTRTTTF

pIC50 [1]: 5.14
Structure (SMILES): S=C(NCCCc1c[nH]cn1)NCCCN(Cc1ccc(Cl)c(Cl)c1)c1ccccn1

pIC50 [1]: 5.70
Structure (SMILES): S=C(NCCCc1cnc[nH]1)NCCCN(CCc1ccc(Cl)cc1)c1ccc(Br)cn1

pIC50 [1]: 5.68
Structure (SMILES): S=C(NCCCc1c[nH]cn1)NCCN(Cc1ccc(Cl)c(Cl)c1)c1ccc(Br)cn1

pIC50 [1]: 6.22
Structure (SMILES): O=C(NCCCc1c[nH]cn1)NCCCN(Cc1ccc(Cl)c(Cl)c1)c1ccc(Br)cn1

pIC50 [1]: 4.35
Structure (SMILES): NCCCNC(=S)NCCCN(Cc1ccc(Cl)cc1)c1ccc(Br)cn1

Activity [2]: Active
Structure (SMILES): OC[C@H]1CNC[C@@H](O)[C@@H]1O

Structure (SMILES): CN(CCCN(Cc1ccc(Cl)cc1)c1ccc(Br)cn1)C(=S)NCCCc1cnc[nH]1
pKi [3]: 7.72
pIC50 [1]: 5.55

pIC50 [1]: 6.10
Structure (SMILES): S=C(NCCCCN(Cc1ccc(Cl)cc1)c1ccc(Br)cn1)NCCCc1cnc[nH]1

inhibition [4]: inactive
Structure (SMILES): CCCCNC(=S)NCCCN(Cc1ccc(Cl)c(Cl)c1)c1ccc(Br)cn1

pIC50 [1]: 6.00
Structure (SMILES): O=C(NCCCc1cnc[nH]1)NCCCN(Cc1ccc(Cl)cc1)c1ccc(Br)cn1

pIC50 [1]: 4.74
Structure (SMILES): S=C(NCCCN(Cc1ccc(Cl)c(Cl)c1)c1ccc(Br)cn1)NCCc1c[nH]cn1

pIC50 [1]: 5.40
Structure (SMILES): S=C(NCCCc1cnc[nH]1)NCCCN(Cc1ccc(Cl)cc1)c1cc(-c2ccccc2)ccn1

pKi [3]: 7.59
pIC50 [1]: 4.74
Structure (SMILES): CN(CCCc1cnc[nH]1)C(=S)NCCCN(Cc1ccc(Cl)cc1)c1ccc(Br)cn1

pIC50 [1]: 5.55
Structure (SMILES): S=C(NCCCc1cnc[nH]1)NCCCN(CCc1ccccc1)c1ccc(Br)cn1

inhibition [4]: inactive
Structure (SMILES): CC(=O)NCCCNC(=S)NCCCN(Cc1ccc(Cl)cc1)c1ccc(Br)cn1

pIC50 [1]: 5.89
Structure (SMILES): S=C(NCCCc1cnc[nH]1)NCCCN(Cc1ccc(Cl)cc1)c1ccc(-c2ccccc2)cn1

pKi [3]: 6.16
pIC50 [1]: 4.34
Structure (SMILES): S=C(NCCCNc1ccc(Br)cn1)NCCCc1c[nH]cn1

pIC50 [1]: 5.09
Structure (SMILES): CCCCN(CCCNC(=S)NCCCc1c[nH]cn1)c1ccc(Br)cn1

pIC50 [1]: 5.24
Structure (SMILES): S=C(NCCCc1c[nH]cn1)NCCCN(Cc1ccccc1)c1ccc(Br)cn1

Activity [2]: Active
pKi [3]: 6.80
pIC50 [1]: 5.89
Structure (SMILES): S=C(NCCCc1cnc[nH]1)NCCCN(Cc1ccc(Cl)cc1)c1ccc(Br)cc1

pIC50 [1]: 5.92
Structure (SMILES): S=C(NCCCc1c[nH]cn1)NCCCN(Cc1ccc(Cl)cc1)c1ccc(Br)cn1

Structure (SMILES): S=C(NCCCc1c[nH]cn1)NCCCN(Cc1ccc(Cl)c(Cl)c1)c1ccc(Br)cn1
Activity [2]: Active
concentration at 0.083 h [5]: 3.03 µM
Tmax (Mus musculus [6]): 1 h
AUClast (Mus musculus [7]): 20600 ng·h/mL
concentration at 0.5 h [8]: 4.84 µM
concentration at 12 h [9]: 0.2 µM
AUC (Mus musculus [10]): 20700 ng·h/mL
concentration at 0.25 h [11]: 4.24 µM
concentration at 8 h [12]: 1.35 µM
concentration at 2 h [13]: 6.17 µM
pIC50 [14]: 6.24
concentration at 24 h [15]: 0.02 µM
concentration at 1 h [16]: 6.39 µM
Cmax (Mus musculus [17]): 3553 ng/mL
concentration at 4 h [18]: 4.29 µM
pIC50 [1]: 6.22
t1/2 (Mus musculus [19]): 2.57 h

Source: ChEMBL document CHEMBL3217744, “Non-iminosugar glucocerebrosidase small molecule chaperones” (Medchemcomm, 2012)
